The record followed here is ChEMBL document CHEMBL1137788, “Potential neuroprotective drugs in cerebral ischemia: new saturated and polyunsaturated lipids coupled to hydrophilic moieties: synthesis and biological activity” (J Med Chem, 2009).

The test system of data set [1] is HT-22. Put plainly: Neuroprotective effect against glutamate-induced neuronal cell death in mouse HT22 cells assessed as cell survival at 1 to 10 uM treated simultaneously with glutamate after 24 hrs by MTT assay. It counts as functional. In short, it runs like this: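 Mouse HT22 hippocampal cells grown in DMEM/10% FCS, seeded 5 × 10³ cells/well. Next day medium changed to DMEM with 7.5% dialyzed FCS and cells given analogue doses together with 5 mM glutamate for 24 h. Medium then replaced with 2.5 μg/mL MTT for 4 h at 37 °C and solubilized in 50% DMF/20% SDS (pH 4.7). A570 read next day. Maximal % survival at best dose reported.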
On the technique in general: Tetrazolium dyes change colour on reduction, which living cells bring about.

The subject of data set [2] is HT-22. The data set can be described thus: Neuroprotective effect against iodoacetic acid-induced ischemia in mouse HT22 cells assessed as cell survival at 1 to 10 uM treated simultaneously with iodoacetic acid for 2 hrs followed by incubation in fresh medium containing drug alone for 20 hrs measured after 4 hrs by MTT assay. The format is functional. In short, it runs like this:
(§1)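 HT22 cells were seeded at 5 × 10³ per well and moved next day to DMEM with 7.5% dialyzed FCS. They were exposed to 20 μM iodoacetic acid plus graded compound doses for 2 h, then given fresh IAA-free medium containing compound for 20 h. MTT was added for 4 h at 37 °C and absorbance read at 570 nm.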

Data set [3] deals with HT-22. The data set can be described thus: Activation of ERK phosphorylation in mouse HT22 cells at 10 uM treated simultaneously with iodoacetic acid for 2 hrs followed by 2 hrs of recovery in presence of drug alone by immunoblot analysis. The format is cell-based. In short, it runs like this:
(§2)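 HT22 cells, plated at the same density as for the death assays, were given 10 μM compound with or without 20 μM IAA for 2 h, then allowed 2 h of recovery with compound present. Cells were washed in PBS and lysed in SDS sample buffer with Na3VO4 and PMSF. Lysates were run on 10% gels and immunoblotted for phospho and total ERK, JNK, p38, c-Jun and MAPKAPK2.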
On the technique in general: A western blot detects proteins with antibodies after separation by electrophoresis.

The nature of data set [4]: Cytotoxicity against mouse HT22 cells at 10 uM after 24 hrs by MTT assay. The settings on record: ht-22, 24 h. It counts as cell-based. Summed up:
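HT22 cells grown in DMEM with 10% FCS were seeded at 5 × 10³ cells per well. The medium was switched to DMEM with 7.5% dialyzed FCS and cells were exposed to 10 μM compound alone. Viability was read after 24 h by MTT (2.5 μg/mL, 4 h at 37 °C, solubilized in DMF/SDS pH 4.7) at 570 nm.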

Data set [5] deals with HT-22. Put plainly: Neuroprotective effect against iodoacetic acid-induced ischemia in mouse HT22 cells treated simultaneously with iodoacetic acid for 2 hrs followed by incubation in fresh medium containing drug alone for 20 hrs measured after 4 hrs by MTT assay. The format is functional, cell-based. In short, it runs like this:
as §1

Another data set concerns Brain. Put plainly: Neuroprotective effect against glutamate-induced injury in rat brain slices at 10 uM treated 1 hr prior to and during glutamate challenge by 2, 3, 5-triphenyl tetrazolium chloride staining method. The format is functional, tissue-based. Summed up:
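Rat cortical slices were cultured with compound for 1 h before and during injury with 1 mM glutamate. Slice viability was assessed by TTC staining, n=6, mean ± SD.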

The subject of data set [6] is HT-22. The data set can be described thus: Inhibition of JNK activation in mouse HT22 cells assessed as c-jun phosphorylation at 10 uM treated simultaneously with iodoacetic acid for 2 hrs followed by 2 hrs of recovery in presence of drug alone by immunoblot analysis. It counts as cell-based. Summed up: as §2
Data set [7] has as its target T1, MAP kinase p38 (Mus musculus) (UniProt P47811+O08911+Q9WUI1+Q9Z1B7). Put plainly: Inhibition of p38 MAPK activation in mouse HT22 cells at 10 uM treated simultaneously with iodoacetic acid for 2 hrs followed by 2 hrs of recovery in presence of drug alone by immunoblot analysis. It counts as cell-based. The settings on record: HT-22. In short, it runs like this:
as §2

Data set [8] concerns the target T1, MAP kinase p38 (Mus musculus). Put plainly: Inhibition of p38 MAPK activation in mouse HT22 cells assessed as MAPKAPK2 phosphorylation at 10 uM treated simultaneously with iodoacetic acid for 2 hrs followed by 2 hrs of recovery in presence of drug alone by immunoblot analysis. It counts as cell-based. The settings on record: HT-22. Summed up:
as §2

Data set [9] has as its system HT-22. The data set can be described thus: Inhibition of JNK activation in mouse HT22 cells at 10 uM treated simultaneously with iodoacetic acid for 2 hrs followed by 2 hrs of recovery in presence of drug alone by immunoblot analysis. The format is cell-based. In short, it runs like this: as §2

Active and inactive are the calls of the source. The rule behind the calls is not given here.

A word on the EC50: it is the concentration giving half of the maximal effect. Take `CCCCC/C=C/C/C=C/CCCCCCCC(=O)NC(C(=O)OCC)c1nnn[nH]1` (stereo not drawn): the “%max” value is 8% with HT-22 [1] and 41% with HT-22 [2]. Besides, the outcome in the data set on HT-22 [3] was inactive. In data set [4], this molecule came in with an Activity of 4%. The same molecule came in with a 50% effective concentration (EC50) in the data set on HT-22 [5] of 11.3 µM.

`CC(C)C1=CC2=CCC3[C@](C)(CCC[C@]3(C)C(=O)NC(CO)C(=O)O)[C@@H]2CC1` (stereo partly drawn): the “%max” value stood at 10% in the data set on HT-22 [1] and 27% with HT-22 [2]. Further, the outcome in the data set on HT-22 [3] was inactive. The Activity in data set [4] is reported as 26%.

For the molecule `CC1=CC(=O)CC(C)(C)C1(O)/C=C/C(C)=C/C(=O)NC(CO)C(=O)O` (stereo not drawn), the results for the “%max” value with HT-22 [1] and with HT-22 [2] were 14% and 70%, respectively. Moreover, in the data set with HT-22 [3], the outcome was inactive. The molecule further returned an Activity in [4] of 40%. The molecule also gave an EC50 with HT-22 [5] of 2.7 µM.

With `CC1=C(/C=C/C(C)=C/C=C/C(C)=C/C(=O)NC(CO)C(=O)O)C(C)(C)CCC1` (stereo not drawn), the “%max” value with HT-22 [1] was found to be 16%; in the data set on HT-22 [2] it was 63%. In addition, the outcome in the data set on HT-22 [3] was inactive. Further, in data set [4], the Activity worked out at 20%. In addition, the EC50 in the data set on HT-22 [5] is 4.1 µM.

For `CCOC(=O)C(CO)NC(=O)C=C(C)/C=C/C=C(C)/C=C/C1=C(C)CCCC1(C)C` (stereo not drawn), the “%max” value in the data set with HT-22 [1] was 14%; in the data set on HT-22 [2], 45%. For the same molecule, the outcome in the data set on HT-22 [3] was inactive. The same molecule gave an Activity in data set [4] of 15%. This molecule gave an EC50 with HT-22 [5] of 11.6 µM.

For `CCCCCCCCCCCCCCCCCC(=O)NC(CO)C(=O)O` (stereo not drawn), the “%max” value with HT-22 [1] is listed as 16%; in the data set with HT-22 [2] it was 65%. The result in the data set with HT-22 [3] was inactive. Further, the outcome in the data set on Brain was Active. Also, in data set [4], the Activity is recorded as 28%. The molecule also came in with an EC50 with HT-22 [5] of 3.2 µM.

Take `CCCCCCCCCCCCCCCCCC(=O)NC(CO)P(=O)(OC)OC` (stereo not drawn): the “%max” value in the data set with HT-22 [1] was determined as 17%; in the data set with HT-22 [2], 64%. In addition, in the data set with HT-22 [3], the outcome was inactive. For the same molecule, the Activity in data set [4] is reported as 11%. This molecule also returned an EC50 in the data set on HT-22 [5] of 4.1 µM.

With `CCOC(=O)C(CO)NC(=O)/C=C(C)/C=C/C1(O)C(C)=CC(=O)CC1(C)C` (stereo not drawn), the “%max” value is listed as 21% in the data set with HT-22 [1] and 39% with HT-22 [2]. Moreover, the outcome in the data set with HT-22 [3] was inactive. The Activity in data set [4] is reported as 1%. In addition, a half-maximal response in the data set with HT-22 [5] (EC50) required 13.6 µM.

Regarding `CCCCCCCCCCCCCCCCCC(=O)NCCCCCC(=O)OCC(O)C1OC(=O)C(OCc2ccccc2)=C1OCc1ccccc1` (stereo not drawn), the “%max” value in the data set on HT-22 [1] amounted to 19%; with HT-22 [2] it was 68%. The outcome in the data set on HT-22 [3] was inactive. Further, in [4], the Activity is reported as 48%. In the data set with HT-22 [5], this molecule yielded an EC50 of 2.5 µM.

For `CCCCC/C=C/C/C=C/CCCCCCCC(=O)NCCCCCC(=O)OCC(O)C1OC(=O)C(OCc2ccccc2)=C1OCc1ccccc1` (stereo not drawn), the “%max” value in the data set with HT-22 [1] came to 13%; in the data set with HT-22 [2], 59%. Besides, the outcome with HT-22 [3] was inactive. Besides, the Activity in [4] is 7%. Further, the EC50 in the data set on HT-22 [5] is 8.2 µM.

Take `CCCCCCCCCCCCCCCCCC(=O)NC(CO)C(=O)OCC` (stereo not drawn): the “%max” value in the data set on HT-22 [1] is reported as 16%; in the data set on HT-22 [2], 56%. Moreover, the result in the data set on HT-22 [3] was inactive. The molecule also showed an Activity in data set [4] of 53%. In the data set with HT-22 [5], this molecule displayed an EC50 of 9.8 µM.

With `CCOC(=O)C(CO)NC(=O)[C@@]1(C)CCC[C@@]2(C)C1CC=C1C=C(C(C)C)CC[C@H]12` (stereo partly drawn), the “%max” value in the data set with HT-22 [1] is 55%; in the data set with HT-22 [2], 85%. For the same molecule, the outcome (in the data set on HT-22 [6]; in data set [7]; in data set [8]; with HT-22 [9]) was Active. For the same molecule, the outcome with HT-22 [3] was inactive. In data set [4], this molecule yielded an Activity of 25%. The molecule also had an EC50 with HT-22 [5] of 1.05 µM.

For `CCCCCCCCCCCCCCCCCC(=O)NC(CO)P(=O)(O)O` (stereo not drawn), the figures for the “%max” value in the data set with HT-22 [1] and with HT-22 [2] were 20% and 74%, respectively. Besides, in the data set with HT-22 [3], the outcome was inactive. The Activity in data set [4] was found to be 50%. The molecule further returned a half-maximal effective concentration (EC50) in the data set on HT-22 [5] of 2.1 µM.

Consider `CCCCC/C=C\C/C=C\CCCCCCCC(=O)NCCCCCC(=O)OCC(O)C1OC(=O)C(O)=C1O` (stereo not drawn), for which the figures for the “%max” value with HT-22 [1] and with HT-22 [2] were 32% and 55%, respectively. For the same molecule, the outcome in the data set with HT-22 [3] was inactive. The molecule also gave an Activity in [4] of 19%. A half-maximal response in the data set with HT-22 [5] (EC50) required 6.4 µM.

With `O=c1c(O)c(-c2ccc(O)c(O)c2)oc2cc(O)ccc12` [FISETIN], in the data set with HT-22 [2], the “%max” value is reported as 95%. Besides, in the data set with HT-22 [3], the outcome was inactive. This molecule displayed an Activity in data set [4] of 15%. In the data set on HT-22 [5], this molecule registered a 50% effective concentration (EC50) of 2.8 µM.

For `CCCCCCCCCCCCCCCCCC(=O)NCCCCCC(=O)OCC(O)C1OC(=O)C(O)=C1O` (stereo not drawn), the “%max” value was found to be 65% with HT-22 [1] and 92% in the data set with HT-22 [2]. Also, the outcome with HT-22 [3] was inactive. The molecule also gave an Activity in [4] of 40%. For the same molecule, the response in the data set with HT-22 [5] was half-maximal at 1.8 µM (EC50).
